This excerpt belongs to a sample that is enriched for hits.
VLA-4 inh: inhibition in a human VLA-4 binding assay. inhibition, % (about 7 µM as worked out from the volumes in the protocol). 330,000 compounds, 0.2% hits. VLA-4 expressing cells, ligand binding flow cytometry. AID 2557; in the data active = inhibition above about 50%
CHOP UPR activ: apoptotic UPR (CHOP) activation | 330,000 compounds, 0.34% hits | activation, % at 10 µM | CHO-CHOP luciferase reporter, luminescence; percent of tunicamycin response over DMSO baseline;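 active = at 10 µM dose, activation of 40% or more, normalized to positive control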;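 note: 100% = tunicamycin at 10 µg/mL and 0% = DMSO alone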
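Test system: CHO CHOP reporter cells. Input: 500 CHO-CHOP cells per well. Medium: F12 with 10% FBS. Technique: luciferase luminescence. Measure: percent activation relative to tunicamycin control. Dosing: 10 µM compound, 0.5% DMSO. Timing: 16-18 h cell attachment, then 6 h compound exposure, 37 °C.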
XBP1 UPR activ: activators of adaptive arm of unfolded protein response (XBP1); CHO-XBP1 luciferase reporter, IRE1-XBP1 UPR activation, luminescence; percent of tunicamycin response, DMSO as zero; activation, % at 20 µM; 330,000 compounds, 0.33% hits;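 active = versus positive control, 20 µM dose yields 30% or more activation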;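 note: 100% = tunicamycin at 10 µg/mL and 0% = DMSO only wells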
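incubation = overnight seeding at 37 °C, 6 h compound treatment at 37 °C | assay system = CHO-XBP1 cells stably carrying IRE1-XBP1-driven luciferase reporter | input = 1000 cells per well | detection = luciferase luminescence | dosing = single point, 20 µM final compound, 1% DMSO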
Beta2AR agonist: activates human beta-2 adrenergic receptor causing internalization | P07550 | Am2.2-beta2AR cells, FAP receptor internalization, flow cytometry | response, % (test concentration not listed) | 340,000 compounds, 0.43% hits | AID 504454;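 active = response above a set limit, near 3 SD of response in nonfluorescent compounds, cut at about 42% in these data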
Target sequence (P07550 whole entry, looked up): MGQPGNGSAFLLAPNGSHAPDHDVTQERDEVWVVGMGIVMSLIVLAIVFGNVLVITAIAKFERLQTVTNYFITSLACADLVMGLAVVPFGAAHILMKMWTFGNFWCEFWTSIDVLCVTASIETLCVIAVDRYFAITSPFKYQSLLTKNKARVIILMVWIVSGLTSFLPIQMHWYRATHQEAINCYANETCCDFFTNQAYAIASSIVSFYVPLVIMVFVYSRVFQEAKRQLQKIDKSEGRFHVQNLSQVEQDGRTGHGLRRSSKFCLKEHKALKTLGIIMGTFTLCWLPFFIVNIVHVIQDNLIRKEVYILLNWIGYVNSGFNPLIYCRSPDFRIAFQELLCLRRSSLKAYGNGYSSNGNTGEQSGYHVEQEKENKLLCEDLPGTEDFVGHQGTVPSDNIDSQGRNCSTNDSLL
CHOP inhibitor: blocks CHOP induction under ER stress; 220,000 compounds, 3.8% hits; CHO-K1 CHOP-promoter luciferase, tunicamycin-induced, 15-18 h; inhibition, % at 10 µM;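 active = compounds that reduced the stress-induced luciferase reporter signal by more than about 70% of percent inhibition, limit read from the data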;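 note: 0% = tunicamycin plus vehicle and 100% = wells without tunicamycin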
UPR CHOP confirm: apoptotic UPR (CHOP) activation, confirmed; shares compounds with CHOP UPR activ; CHO-CHOP cells, CHOP-luciferase reporter luminescence; percent of tunicamycin response, DMSO as zero; activation, % at 10 µM; 1,000 compounds, 64% hits; in the data active = activation above about 33%;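 note: 0% = DMSO wells and 100% = tunicamycin 10 µg/mL wells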
* hit, by the source's call; nt = not tested or not shown.

SMILES | VLA-4 inh | CHOP UPR activ | XBP1 UPR activ | Beta2AR agonist | CHOP inhibitor | UPR CHOP confirm
COc1ccc(NC2=Nc3ccccc3N3C2=Nc2c(c(C)nn2-c2ccc(C)cc2)C3c2cccnc2)cc1 (stereo not drawn) | -19.2 | 3.0 | 2.5 | 4.0 | 25.5 | nt
Cc1cccc(C)c1NC(=O)COC(=O)CCc1c[nH]c2ccccc12 | -10.7 | -0.9 | -1.2 | 8.1 | nt | nt
O=C(NC1CCCC1)C(c1ccc(F)cc1)N(Cc1ccc(Cl)cc1)C(=O)CCl (stereo not drawn) | 11.4 | 149.1* | 1.8 | 3.4 | 106.2* | 70.3*
COc1ccccc1OCCN1CSC(=S)N(C)C1 | 15.5 | 81.9* | -2.8 | -5.6 | 28.7 | 27.9
O=C(CNS(=O)(=O)c1ccccc1)N1CCc2ccccc2C1 | -1.7 | 3.9 | -0.2 | -1.9 | nt | nt
c1ccc2cc(OCCCn3ccnc3)ccc2c1 | 12.2 | 5.1 | -3.2 | 0.2 | nt | nt
C/C(=N\NC(=O)c1ccc(F)cc1)c1ccccn1 | -15.4 | 302.8* | -1.0 | 11.5 | nt | 266.7*
C=CCOC(=O)c1sc(NC(=O)c2ccc(OC)cc2)nc1C | 9.9 | 43.2* | 4.8 | -5.7 | 27.0 | 0.3
COc1ccc(Cl)cc1/C=C1/C(=O)ON=C1C | 1.2 | 5.2 | -4.6 | -6.0 | nt | nt
CCc1ccc2nc(N(CCCN(C)C)C(=O)c3ccc(S(=O)(=O)N(C)C4CCCCC4)cc3)sc2c1 | -10.0 | 112.8* | 130.6* | 21.1 | nt | 65.3*
Cc1cccc(N2CCN(C(c3ccccc3)c3nnnn3C(C)(C)C)CC2)c1C (stereo not drawn) | 13.9 | 15.5 | 4.5 | 4.0 | 69.6 | nt
Cc1ccc2oc(=O)n(CCOc3ccccc3C)c2c1 | 7.3 | 0.4 | -1.3 | -3.1 | 28.1 | nt
CC(C)COc1nc2ccccc2c(=O)n1OCC(=O)O | 3.3 | 0.7 | -0.9 | 9.0 | 15.3 | nt
O=C1C=C(N2CCOCC2)c2ccccc2C1=O | -1.2 | 41.4* | -8.4 | 8.4 | nt | 2.6
O=C(COc1ccc(S(=O)(=O)N2CCOCC2)cc1)NCCN1CCOCC1 | -8.1 | 2.1 | -4.6 | 0.2 | nt | nt
O=C(C[C@@H]1C/C=C\CC[C@@H](Cc2ccc(F)cc2)C(=O)OC[C@@H](Cc2ccccc2)NC1=O)NCCO | -20.0 | -1.8 | -0.5 | 3.9 | nt | nt
CCOC(=O)c1cnc(-n2nc(C)cc2C)nc1Nc1ccc(N(C)C)cc1 | -5.2 | 72.6* | 35.9* | -9.6 | -111.0 | 35.0*
C/C(=N\NC(=O)c1cc2ccccc2cc1O)c1ccccn1 | 8.7 | 245.0* | -0.4 | -1.2 | nt | 291.9*
Cc1cccc(OCCN2CSC(=S)N(C)C2)c1 | -8.5 | 58.8* | 5.8 | -1.0 | -68.5 | 35.4*
Cc1cc(S(=O)(=O)Nc2cccnc2)c(C)s1 | -1.5 | 0.0 | 0.8 | 3.5 | 12.8 | nt
CCc1cc2c(=O)[nH]c(-c3ccccn3)nc2s1 | -17.4 | 289.7* | 11.4 | 5.0 | 47.4 | 246.7*
Clc1ccc(-n2nnc(-c3nccs3)n2)cc1Cl | nt | 1.7 | 3.5 | -7.1 | 4.3 | nt
CC(=O)Nc1ccc2nc(NC(=O)c3ccc([N+](=O)[O-])o3)sc2c1 | -2.2 | 61.3* | 0.9 | 18.7 | nt | 24.9
CC(C)N=c1scc(-c2cccs2)n1/N=C/c1ccc(O)c(O)c1O | 0.0 | 212.1* | 37.2* | 9.6 | 105.6* | 150.1*
Oc1ccc(-c2csc(Nc3cccc4ccccc34)n2)cc1O | -55.0 | 131.0* | 10.0 | -0.6 | nt | 141.9*
SMILES | VLA-4 inh | CHOP UPR activ | XBP1 UPR activ | Beta2AR agonist | CHOP inhibitor | UPR CHOP confirm
COc1cc(/C=C(\C#N)C(=O)NC2CCCCC2C)ccc1OS(=O)(=O)c1ccc(C)cc1 (stereo not drawn) | 22.8 | 76.1* | 23.2 | 12.2 | 62.0 | 9.2
Oc1[nH]c2ccccc2c1N=NC(=S)N1CCOCC1 | 11.7 | 253.7* | 18.1 | 4.7 | 4.0 | 229.4*
COc1cccc(N=Cc2c(O)c3ccccc3oc2=O)c1 | 19.8 | 100.7* | 108.2* | 3.3 | nt | 52.2*
COc1cc(C(=O)Sc2ccc(Cl)cc2)cc(OC)c1OC | -7.9 | 54.6* | 21.3 | -5.8 | 61.5 | 72.8*
Cc1cccc(C(=O)Nc2ccc(C(=O)/C=C/c3ccncc3)cc2)c1 | 9.4 | 49.2* | -9.2 | 60.4* | nt | -8.6
Cn1c(=O)c(N=O)c(N)n(Cc2ccccc2)c1=S | 30.6 | -1.5 | -1.3 | 2.1 | nt | nt
O=C(Nc1ccc(Cc2ccncc2)cc1)c1ccc([N+](=O)[O-])o1 | 10.6 | 63.3* | -4.9 | 14.6 | nt | 78.2*
NC(=O)C1CCN(C2=C(Cl)C(=O)c3ccccc3C2=O)CC1 | -2.6 | 393.6* | 3.9 | 46.2* | -183.0 | -10.3
CCOc1cc(/C=N/NC(=O)C(N)=O)cc(Br)c1O | -2.2 | -1.8 | -1.7 | -4.7 | 22.3 | nt
CCOC(=O)C1=C(C)NC(=S)NC1c1ccc(OC(=O)c2ccco2)cc1 (stereo not drawn) | -5.6 | 3.4 | 0.0 | 0.0 | -5.9 | nt
COc1ccccc1COCC(O)CN1CCN(S(=O)(=O)c2cccc(F)c2)CC1 (stereo not drawn) | 0.9 | -1.0 | -0.5 | -11.2 | nt | nt
CN(C)C/C=C(\c1ccc(Br)cc1)c1cccnc1 | 0.4 | 2.8 | -3.9 | 1.5 | nt | nt
CCN(CC)c1ccc(/C=C2\C(=O)N(c3nnc(C)c(=O)[nH]3)N=C2C)cc1 | -16.0 | 221.4* | -0.5 | -34.4 | -150.4 | 832.2*
CCCN(CCC)C(=O)c1cc([N+](=O)[O-])cc2c1-c1ccc([N+](=O)[O-])cc1C2=C(C#N)C#N | 0.8 | 334.7* | -2.2 | nt | -66.4 | 201.4*
COc1ccc2c(c1)CCc1c(C(=O)Nc3cc(C)n(Cc4ccc(Cl)cc4)n3)noc1-2 | -6.7 | 107.3* | 141.5* | 1.5 | 93.2* | 121.5*
CC(C)CCNC(=O)c1ccc2c(SCC(=O)O)c3c(nc2c1)CCCC3 | 0.5 | 44.3* | -1.4 | -7.2 | -21.9 | -0.6
O=[N+]([O-])c1ccc(C=Nc2ccc(Cl)c([N+](=O)[O-])c2)s1 | nt | 60.6* | -3.2 | 26.0 | -25.4 | 49.2*
Cc1ccccc1OCC(=O)OCC(=O)Nc1ncc(Cl)c(C)c1Cl | 2.8 | 0.0 | -0.9 | -1.0 | nt | nt
O=[N+]([O-])c1ccccc1/C=C/C=N/n1c(-c2ccccc2)n[nH]c1=S | 20.5 | -0.3 | 0.9 | 6.9 | 9.8 | nt
O=C(CC(NC(=O)c1ccccc1)c1ccccc1)NCc1ccccc1 (stereo not drawn) | 8.9 | -0.5 | -2.0 | -3.6 | nt | nt
Cc1ccc(C(C(=O)NCc2ccc(F)cc2)N(C(=O)c2csnn2)C2CC2)o1 (stereo not drawn) | 44.1 | -0.5 | -1.7 | 1.0 | 15.8 | nt
Clc1ccc(NCc2cccnc2)c(Cl)c1 | 0.5 | 0.4 | -0.9 | -23.5 | nt | nt
Cc1ccc(CC(=O)NCc2cccnc2)cc1 | -3.1 | -0.9 | -3.3 | nt | -3.7 | nt
O=C(N/N=C/c1ccc(Cl)c([N+](=O)[O-])c1)c1cc(-c2ccc3c4c(cccc24)CC3)n[nH]1 | 13.9 | 43.3* | 0.8 | 9.3 | 76.9* | 13.6

Screens: PubChem BioAssay, several laboratories
